1 compound from ChEMBL document CHEMBL4020760, “Discovery of a Small Molecule Probe That Post-Translationally Stabilizes the Survival Motor Neuron Protein for the Treatment of Spinal Muscular Atrophy” (J Med Chem, 2017) can be followed below.

In brackets after ≈: the same amount, converted by molar mass. Activity calls are given as the source filed them. The calls are words filed in the database; no cut-off is given here.

A short description of series [1]: Fraction unbound in mouse plasma. It is filed as ADME, cell-free. Summed up:
(§1)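 Plasma protein binding measured in mouse and human plasma and expressed as percent free.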

Series [2] can be described thus: Fraction unbound in human plasma. It counts as ADME, cell-free. An outline of the steps:
as §1

Series [3] is described as follows: Aqueous solubility of the compound at pH 7.4. It counts as physicochemical. The following applies: aqueous solution. Summed up:
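Kinetic solubility measured in aqueous medium at pH 7.4.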

In series [4] the target is Survival motor neuron protein (Homo sapiens) (UniProt Q16637). Kind of series: Stabilization of SMN protein in 3813T fibroblasts derived from human SMA patient assessed as increase in SMN protein level at 2 uM after 48 hrs by SDS-PAGE and immunoblot. Summed up: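 hTERT-immortalized SMA patient 3813T fibroblasts seeded at 6000/well, next day dosed for 48 h at indicated concentrations, 0.1% DMSO. Lysed in boiling buffer (150 mM NaCl, 10 mM Tris pH 8.0, 2% SDS), run on 10% SDS-PAGE, SMN immunoblotted, normalized to tubulin or actin as fold over DMSO; one-way ANOVA with Dunnett.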
Sequence of Survival motor neuron protein (Homo sapiens) (Q16637 whole entry, the tested form may be a part): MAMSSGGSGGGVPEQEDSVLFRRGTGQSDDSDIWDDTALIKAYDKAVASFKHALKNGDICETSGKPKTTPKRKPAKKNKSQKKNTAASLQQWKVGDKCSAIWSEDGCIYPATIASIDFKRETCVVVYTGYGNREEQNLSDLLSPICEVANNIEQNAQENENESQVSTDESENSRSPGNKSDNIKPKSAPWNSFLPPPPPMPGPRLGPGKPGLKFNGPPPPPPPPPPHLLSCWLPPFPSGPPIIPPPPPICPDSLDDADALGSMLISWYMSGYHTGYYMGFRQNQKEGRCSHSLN
(In general: In western blotting, separated proteins are transferred to a membrane and probed.)

A short description of series [5]: Drug degradation in 0.1 to 1 N HCL after 1 to 24 hrs by LC-MS method. An outline of the steps: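 Compound held in 0.1 N and 1 N HCl at 37 °C for 24 h; aliquots taken at 1, 2, 4, 6 and 24 h and analysed by LCMS for percent degradation.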
Series [6] in a line: AUC (0 to 24 hrs) in mouse brain at 20 mg/kg, po. It counts as ADME, organism-based. The arrangement: time < 24 hr, dose 20 mg/kg, route oral.
Series [7] has as its system HEK293. The series is described as follows: Effect on cycloheximide-induced reduction in basal level of polyubiquitinated protein level in HEK293 cells at 1 uM pretreated for 2 hrs followed by cycloheximide addition measured after 6 hrs by SDS-PAGE analysis. It is filed as functional, cell-based. Conditions: Homo sapiens. An outline of the steps:
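HEK293 cells pretreated 2 h with test compound or MG-132 (1 and 10 μM), then DMSO or cycloheximide (10 μM) added and incubated a further 6 h; final DMSO 0.2%. Lysates run on 4–15% gradient SDS-PAGE; anti-ubiquitin blot for polyubiquitinated proteins, tubulin as loading control.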

The test system of series [8] is HEK293. The series is described as follows: Effect on p62 level in HEK293 cells at 10 uM after 8 hrs by immunoblot analysis. It is filed as functional, cell-based. Conditions: Homo sapiens. Summed up: (§2)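 HEK293 cells exposed 8 h to DMSO, compound or chloroquine; LC3 and p62 assessed by immunoblot.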
The subject of series [9] is HEK293. Kind of series: Effect on LC3-2 level in HEK293 cells at 10 uM after 8 hrs by immunoblot analysis. It counts as functional, cell-based. Conditions: Homo sapiens. Summed up: as §2
Series [10] deals with Survival motor neuron protein (Homo sapiens) (UniProt Q16637). Kind of series: Stabilization of human luc fused SMN protein expressed in HEK293 cells at 10 uM after 24 hrs in presence of 10 uM cycloheximide by luciferase reporter gene assay. It counts as cell-based. An outline of the steps:
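SMN2-luciferase reporter cells were maintained in high-glucose DMEM with 10% FBS, Pen/Strep and hygromycin at 37 °C. They were treated at the same time with cycloheximide (10 μM), to block protein synthesis, and with compound or DMSO. Cells were lysed at set time points, and SMN2-luc (firefly) and Renilla-luc activities were read by dual-luciferase assay.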
A general note: A reporter such as luciferase makes a cellular process visible.

The target of the next series is T1, CYP1A2 (Homo sapiens, UniProt P05177).
T1 sequence (P05177 whole entry): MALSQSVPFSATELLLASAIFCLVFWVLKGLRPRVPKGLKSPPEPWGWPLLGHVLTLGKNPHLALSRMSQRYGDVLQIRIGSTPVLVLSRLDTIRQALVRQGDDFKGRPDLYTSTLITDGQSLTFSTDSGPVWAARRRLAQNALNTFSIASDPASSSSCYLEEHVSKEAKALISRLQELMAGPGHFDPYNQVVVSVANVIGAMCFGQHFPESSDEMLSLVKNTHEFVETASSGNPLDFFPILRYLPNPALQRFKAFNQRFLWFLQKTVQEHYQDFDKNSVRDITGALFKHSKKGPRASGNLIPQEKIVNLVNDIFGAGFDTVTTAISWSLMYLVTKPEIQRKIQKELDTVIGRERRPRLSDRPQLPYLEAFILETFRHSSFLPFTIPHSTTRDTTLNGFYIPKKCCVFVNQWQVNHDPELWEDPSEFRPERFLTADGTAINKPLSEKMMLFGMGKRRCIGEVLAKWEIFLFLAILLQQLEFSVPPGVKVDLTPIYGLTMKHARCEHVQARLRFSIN
The series is described as follows: Inhibition of CYP1A2 (unknown origin) at 10 uM. It is filed as ADME.

For a further series, the target named is T2, CYP2A6 (Homo sapiens, UniProt P11509).
T2 sequence (P11509 whole entry): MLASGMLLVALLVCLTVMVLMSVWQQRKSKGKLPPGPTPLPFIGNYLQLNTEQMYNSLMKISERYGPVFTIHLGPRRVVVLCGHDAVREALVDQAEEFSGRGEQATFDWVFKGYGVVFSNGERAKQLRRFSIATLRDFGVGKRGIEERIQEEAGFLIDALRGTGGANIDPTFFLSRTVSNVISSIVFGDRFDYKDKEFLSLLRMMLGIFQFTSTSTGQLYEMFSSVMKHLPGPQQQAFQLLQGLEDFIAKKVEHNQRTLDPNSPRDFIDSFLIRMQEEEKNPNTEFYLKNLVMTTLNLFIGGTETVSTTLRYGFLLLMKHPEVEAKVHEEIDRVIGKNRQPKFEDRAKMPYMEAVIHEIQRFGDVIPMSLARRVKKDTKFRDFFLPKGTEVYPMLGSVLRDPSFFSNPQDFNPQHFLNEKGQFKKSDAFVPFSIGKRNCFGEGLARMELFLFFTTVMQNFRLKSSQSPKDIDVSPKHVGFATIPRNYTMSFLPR
The series is described as follows: Inhibition of CYP2A6 (unknown origin) at 10 uM. It counts as ADME.

The next series deals with CYP2C19 (Homo sapiens, UniProt P33261). Kind of series: Inhibition of CYP2C19 (unknown origin) at 10 uM. It is filed as ADME.
Sequence of CYP2C19 (P33261 whole entry): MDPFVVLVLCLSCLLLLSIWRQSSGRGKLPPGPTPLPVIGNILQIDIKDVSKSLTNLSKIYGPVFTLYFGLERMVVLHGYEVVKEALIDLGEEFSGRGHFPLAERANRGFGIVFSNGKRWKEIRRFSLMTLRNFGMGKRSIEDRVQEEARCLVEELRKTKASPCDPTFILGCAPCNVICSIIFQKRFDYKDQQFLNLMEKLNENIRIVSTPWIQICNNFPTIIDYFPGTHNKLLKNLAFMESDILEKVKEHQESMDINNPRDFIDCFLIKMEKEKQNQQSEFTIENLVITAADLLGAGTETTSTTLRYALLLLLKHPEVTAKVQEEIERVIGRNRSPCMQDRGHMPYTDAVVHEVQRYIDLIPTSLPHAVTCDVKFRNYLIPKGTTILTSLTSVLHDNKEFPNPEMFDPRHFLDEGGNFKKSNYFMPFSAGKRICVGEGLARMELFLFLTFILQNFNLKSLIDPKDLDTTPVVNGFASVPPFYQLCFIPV
A further series addresses CYP2C9 (Homo sapiens, UniProt P11712). The series is described as follows: Inhibition of CYP2C9 (unknown origin) at 10 uM. It counts as ADME.
A further series addresses CYP3A4 (Homo sapiens, UniProt P08684). Kind of series: Inhibition of CYP3A4 (unknown origin) at 10 uM. It is filed as ADME.
In the next series the test system is Lampyridae. Kind of series: Effect on firefly recombinant luciferase protein. An outline of the steps:
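Compound diluted in complete DMEM and incubated with recombinant firefly luciferase (1:10 000 in passive lysis buffer, 1 mg/mL BSA); activity read with SteadyLite reagent.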

Series [11] deals with Renilla. The series is described as follows: Effect on renilla recombinant luciferase protein.
Series [12] deals with Survival motor neuron protein (Homo sapiens) (UniProt Q16637). The series is described as follows: Stabilization of human SMN protein expressed in HEK293 cells expressing SMN2 promoter assessed as additive effect on SMN stabilization in presence of 0.1: 0.3 to 10:30 ratio of LDN-76070 to compound after 24 hrs by luciferase reporter gene assay. It is filed as cell-based. Summed up:
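SMN2 reporter cells exposed 24 h to the two compounds alone or combined at constant ratio, DMSO held at 0.2%, and SMN-luc read. Theoretical additive effect taken as the sum of the single-agent activities.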

For series [13], the system named is Renilla. Kind of series: Effect on renilla recombinant luciferase protein expressed in HEK293 cells at 10 uM after 24 hrs in presence of 10 uM cycloheximide by renilla luciferase reporter gene assay. It is filed as cell-based. An outline of the steps: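 SMN2-luc reporter cells given cycloheximide (10 μM) together with compound (10 μM) or DMSO. Lysed at set time points; SMN-luc and Renilla-luc activities measured.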

Sequence of CYP3A4 (P08684 whole entry): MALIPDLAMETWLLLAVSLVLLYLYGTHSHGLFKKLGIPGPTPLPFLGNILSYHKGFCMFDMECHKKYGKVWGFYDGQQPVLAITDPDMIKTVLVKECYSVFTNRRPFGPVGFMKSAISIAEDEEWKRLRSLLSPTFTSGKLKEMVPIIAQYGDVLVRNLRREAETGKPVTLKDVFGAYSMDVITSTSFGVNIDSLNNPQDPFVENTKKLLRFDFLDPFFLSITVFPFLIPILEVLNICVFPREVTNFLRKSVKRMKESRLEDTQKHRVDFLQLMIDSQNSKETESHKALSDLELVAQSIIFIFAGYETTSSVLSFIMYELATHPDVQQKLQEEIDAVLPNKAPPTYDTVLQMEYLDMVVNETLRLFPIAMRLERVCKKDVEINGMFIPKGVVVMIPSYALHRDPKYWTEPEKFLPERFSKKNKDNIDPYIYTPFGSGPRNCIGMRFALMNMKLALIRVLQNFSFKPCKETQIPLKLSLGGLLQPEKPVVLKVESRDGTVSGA
Sequence of CYP2C9 (P11712 whole entry): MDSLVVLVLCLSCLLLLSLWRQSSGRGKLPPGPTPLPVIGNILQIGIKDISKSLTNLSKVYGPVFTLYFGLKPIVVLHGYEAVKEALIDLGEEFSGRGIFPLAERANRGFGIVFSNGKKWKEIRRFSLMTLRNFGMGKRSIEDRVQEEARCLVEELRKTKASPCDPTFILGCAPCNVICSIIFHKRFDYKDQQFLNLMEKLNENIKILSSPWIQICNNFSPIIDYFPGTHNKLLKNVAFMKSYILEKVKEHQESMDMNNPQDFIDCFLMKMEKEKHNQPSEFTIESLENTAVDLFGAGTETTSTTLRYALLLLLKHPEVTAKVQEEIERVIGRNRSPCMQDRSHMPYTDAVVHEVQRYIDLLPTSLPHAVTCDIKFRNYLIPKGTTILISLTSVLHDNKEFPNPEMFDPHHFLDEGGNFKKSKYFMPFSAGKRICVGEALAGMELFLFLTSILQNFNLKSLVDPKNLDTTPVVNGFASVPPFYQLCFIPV

Turning to `O=C(Nc1ncc(C2(O)CCC2)s1)c1ccc(F)c(Cl)c1`, the fraction unbound (usually free concentration divided by total concentration) in [1] amounted to 0.047; in series [2], 0.035. Besides, the kinetic solubility – broadly, the concentration staying in solution when a stock, usually in DMSO, is diluted into the medium – in series [3] stood at 31 µM (≈ 10.1 µg/mL). Moreover, the fold change (FC) in series [4] was determined as 2. Further, the Drug degradation in series [5] was < 5%. In series [6], the AUC(0-t) (in general, exposure summed from dosing to a finite time, without extrapolation to infinity) at 24 h was 2220 ng·h/mL. The result in the series on HEK293 [7], with HEK293 [8], in the series with HEK293 [9], in the series on Lampyridae, in the series on Renilla [11] and in the series with Renilla [13] was inactive. Further, the result in [10] and in [12] was Active. The inhibition at 10 µM against CYP1A2, at CYP2A6, against CYP2C19, on CYP2C9 and on CYP3A4 was < 50% each time.
